Measurements: ChEMBL document CHEMBL3112493, “Synthesis of 2,6-disubstituted benzylamine derivatives as reversible selective inhibitors of copper amine oxidases” (Bioorg Med Chem, 2014)
pIC50: −log10 of the molar value. Calls of active or inactive are those of the source. The rule behind the calls is not given here.

What was measured:
[1] = molecular target: T1, Amine oxidase [flavin-containing] B (Rattus norvegicus, UniProt P19643); assay: Inhibition of rat liver MAO-B using 2-phenyl[1-14C]-ethylamine/[7-14C]-benzylamine as substrate preincubated for 30 mins followed by substrate addition
T1 sequence (P19643 whole entry): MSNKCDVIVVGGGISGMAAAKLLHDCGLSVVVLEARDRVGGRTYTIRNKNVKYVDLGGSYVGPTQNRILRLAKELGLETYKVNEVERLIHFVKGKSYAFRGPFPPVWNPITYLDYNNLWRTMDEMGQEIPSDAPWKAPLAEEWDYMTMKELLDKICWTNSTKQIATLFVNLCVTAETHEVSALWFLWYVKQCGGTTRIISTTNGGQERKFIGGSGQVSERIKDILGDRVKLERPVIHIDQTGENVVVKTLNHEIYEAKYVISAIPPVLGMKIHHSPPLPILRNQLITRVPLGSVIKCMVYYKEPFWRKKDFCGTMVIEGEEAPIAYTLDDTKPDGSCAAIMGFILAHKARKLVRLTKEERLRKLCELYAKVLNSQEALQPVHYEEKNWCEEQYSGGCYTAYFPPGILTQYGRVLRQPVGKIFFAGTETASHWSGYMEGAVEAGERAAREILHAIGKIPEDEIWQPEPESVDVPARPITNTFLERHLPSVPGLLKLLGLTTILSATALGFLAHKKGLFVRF
Summary of the method: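 MAO B source was rat liver mitochondria, obtained by 1:10 homogenization in 0.01 M phosphate pH 7.4 with 0.25 M sucrose, then centrifugation at 1000g and 10,000g (20 min each). Mitochondria were preincubated with inhibitor (6 concentrations) for 30 min at 30 °C. Saturating 2-phenyl[1-14C]ethylamine was then added and activity measured radiochemically.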

[2] = species: Sus scrofa; assay: Mixed-type inhibition of porcine serum BAO using [7-14C]-benzylamine as substrate by Lineweaver-Burk plot analysis
[3] = species: Sus scrofa; assay: Reversible inhibition of porcine serum BAO using [7-14C]-benzylamine as substrate assessed as residual activity at 4 times IC50 preincubated for 5 mins followed by 10 fold dilution relative to control
Summary of the method: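 Solutions were diluted 1:10 and 1:100, and portions were dialyzed against water at 4 °C for 24 h. Activity was read with saturating [7-14C]benzylamine; the reaction was stopped with 3 N HCl and labeled benzaldehyde extracted into ethyl acetate and counted.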

[4] = molecular target: T2, Diamine oxidase [copper-containing] (Sus scrofa, UniProt Q9TRC7); assay: Inhibition of porcine kidney DAO using [1,4-14C]-putrescine as substrate preincubated for 30 mins followed by substrate addition
T2 sequence (Q9TRC7 whole entry): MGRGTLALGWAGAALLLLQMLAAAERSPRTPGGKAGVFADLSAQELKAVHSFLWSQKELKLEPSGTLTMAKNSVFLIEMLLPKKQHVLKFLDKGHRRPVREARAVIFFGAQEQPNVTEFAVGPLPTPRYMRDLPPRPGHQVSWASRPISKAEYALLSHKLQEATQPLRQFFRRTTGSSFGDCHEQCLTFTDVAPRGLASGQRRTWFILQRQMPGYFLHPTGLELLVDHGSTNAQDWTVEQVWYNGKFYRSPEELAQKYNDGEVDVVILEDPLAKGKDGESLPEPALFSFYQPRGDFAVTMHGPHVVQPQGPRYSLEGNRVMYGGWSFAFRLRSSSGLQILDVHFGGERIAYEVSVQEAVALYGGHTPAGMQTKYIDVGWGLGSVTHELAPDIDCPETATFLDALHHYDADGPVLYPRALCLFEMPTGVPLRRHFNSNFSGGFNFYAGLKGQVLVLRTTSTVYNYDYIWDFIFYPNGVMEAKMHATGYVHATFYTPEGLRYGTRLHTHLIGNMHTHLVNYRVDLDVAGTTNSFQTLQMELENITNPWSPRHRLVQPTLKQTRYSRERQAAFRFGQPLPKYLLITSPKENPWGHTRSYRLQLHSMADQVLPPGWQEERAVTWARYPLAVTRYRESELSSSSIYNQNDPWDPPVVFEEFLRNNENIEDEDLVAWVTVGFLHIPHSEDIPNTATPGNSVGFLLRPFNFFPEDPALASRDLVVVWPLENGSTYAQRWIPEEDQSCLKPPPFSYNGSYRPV
Summary of the method: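 Porcine kidney diamine oxidase was preincubated with inhibitor at 6 concentrations for 30 min at 30 °C. Saturating [1,4-14C]putrescine was then added and activity was determined radiochemically. In some cases H2O2 production was measured by the 4-aminoantipyrine method.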

[5] = molecular target: T3, Protein-lysine 6-oxidase (Sus scrofa, UniProt P45845); assay: Inhibition of porcine aorta lysyl oxidase preincubated for 30 mins followed by substrate addition
T3 sequence (P45845 whole entry): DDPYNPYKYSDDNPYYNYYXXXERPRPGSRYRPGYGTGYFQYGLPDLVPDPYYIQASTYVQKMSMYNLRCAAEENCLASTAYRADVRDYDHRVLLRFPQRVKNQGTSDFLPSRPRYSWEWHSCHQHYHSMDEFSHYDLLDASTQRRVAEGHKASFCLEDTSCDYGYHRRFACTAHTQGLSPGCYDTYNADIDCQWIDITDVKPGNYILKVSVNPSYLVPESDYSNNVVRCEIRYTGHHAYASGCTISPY
Summary of the method: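 Porcine aorta lysyl oxidase, prepared in-house. Enzyme was preincubated with inhibitor at 6 concentrations for 30 min at 30 °C. Saturating tritiated protein-bound lysine substrate was then added and activity was measured radiochemically. In some cases H2O2 production was followed instead, by the 4-aminoantipyrine method.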

[6] = Acute toxicity in ip dosed Swiss mouse assessed as appearance of tonic-clonic convulsion followed by respiratory block measured after 15 to 20 mins; format: organism-based; details: in vivo
[7] = Inhibition of porcine serum BAO using [7-14C]-benzylamine as substrate preincubated for 30 mins followed by substrate addition; set-up: species or system Sus scrofa
Summary of the method: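 Porcine serum benzylamine oxidase was preincubated with inhibitor at 6 concentrations for 30 min at 30 °C. [7-14C]Benzylamine was then added at a saturating level and radiochemical activity was measured. In some cases H2O2 formation was followed by the 4-aminoantipyrine method.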

[8] = species: Sus scrofa; assay: Non-competitive inhibition of porcine serum BAO using [7-14C]-benzylamine as substrate by Lineweaver-Burk plot analysis
[9] = Oral bioavailability in rat; format: ADME, organism-based; details: in vivo
[10] = Half life in rat; format: ADME, organism-based; details: in vivo

bioavailability [9] [%] | half-life [10] [h] | SMILES | pIC50 [1] | inhibition mode (qualitative) [2] | Activity [3] [%] | pIC50 [4] | pIC50 [5] | LD50 [6] [mg/kg] | pIC50 [7] | inhibition [8]
– | – | CCCOc1cccc(OCCC)c1CN.Cl | < 3.00 | Active | 50 | < 3.00 | < 3.00 | 37 | – | –
– | – | CCOc1cccc(OCC)c1CN.Cl | < 3.00 | Active | 50 | < 3.00 | < 3.00 | 74 | 6.74 | –
– | – | Cl.NCc1c(OCCCO)cccc1OCCCO | < 3.00 | Active | 50 | < 3.00 | < 3.00 | 690 | 6.26 | –
– | – | CC(C)Oc1cccc(OC(C)C)c1CN | < 3.00 | – | – | < 3.00 | < 3.00 | – | < 3.00 | –
– | – | CCOCc1cccc(COCC)c1CN | < 3.00 | – | – | < 3.00 | < 3.00 | – | < 3.00 | –
– | – | NCc1c(O)cccc1O | < 3.00 | – | – | < 3.00 | < 3.00 | – | < 3.00 | –
– | – | COc1cccc(OC)c1CN.Cl | 3.72 | Active | > 80 | < 3.00 | < 3.00 | 120 | 3.92 | –
– | – | Cl.NCc1c(OCCCCO)cccc1OCCCCO | < 3.00 | Active | 50 | < 3.00 | < 3.00 | 540 | 7.18 | –
– | – | CCCCc1cccc(CCCC)c1CN.Cl | < 3.00 | Active | > 80 | < 3.00 | < 3.00 | 54 | 4.85 | –
– | – | COCc1cccc(COC)c1CN.Cl | < 3.00 | Active | > 80 | < 3.00 | < 3.00 | 240 | < 3.00 | –
– | – | NCc1ccccc1CO | < 3.00 | – | – | < 3.00 | < 3.00 | – | < 3.00 | –
– | – | CCCCOc1cccc(OCCCC)c1CN.Cl | < 3.00 | – | 50 | < 3.00 | < 3.00 | 25 | 6.85 | Active
– | – | CCCc1cccc(CCC)c1CN.Cl | < 3.00 | Active | > 80 | < 3.00 | < 3.00 | 55 | 4.82 | –
51.5 | 2 | CCOc1cncc(OCC)c1CN | – | – | – | – | – | – | – | –
– | – | CCc1cccc(CC)c1CN.Cl | < 3.00 | Active | > 80 | < 3.00 | < 3.00 | 92 | – | –
– | – | Cl.NCc1c(OCCO)cccc1OCCO | < 3.00 | Active | 50 | < 3.00 | < 3.00 | > 1000 | 5.59 | –
– | – | CCOc1ccccc1CN | < 3.00 | – | – | < 3.00 | < 3.00 | – | < 3.00 | –
– | – | NCc1ccccc1O | < 3.00 | – | – | < 3.00 | < 3.00 | – | < 3.00 | –
